Test results: ChEMBL document CHEMBL1147740, “Synthesis and biological activity of isoxazolidinyl polycyclic aromatic hydrocarbons: potential DNA intercalators” (J Med Chem, 2006)
Values after ≈ are worked out from the molar mass of the structure shown. *1 amine or outer side, *2 acyl side, *3 side chain or, on linkers, in order; H or OH if unused. Where a SMILES comes first, the peptide text is derived from it. Bridges are numbered along the chain shown (N, C = ends). Roman numbers before positions name the chains, in order. [ ]: non-standard residue; d: D form. Actinocin(1to9) = Cc1c2oc3c(C)ccc(C(=O)[*:2])c3nc-2c(C(=O)[*:1])c(N)c1=O; NMeV = CN[C@H](C(=O)O)C(C)C; Sar = CNCC(=O)O

Key:
MOLT-3 = experiment: Cytotoxicity against MOLT3 Leukemia cells by MTS assay; assay type: functional, cell-based, Homo sapiens
How it was run: (§1)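 MTS tetrazolium reduction assay; cells grown under optimal culture conditions for 20 h with compound at 10 to 500 µM or without it; MTS reagent then added for 1 h at 37 °C, humidified 5% CO2; absorbance read at 490 nm. Triplicate. IC50 is the concentration giving 50% reduction of absorbance.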

THP-1 = experiment: Cytotoxicity against THP1 Leukemia cells by MTS assay; assay type: functional, cell-based, Homo sapiens; conditions: thp-1; how it was run: as §1
U-937 = experiment: Cytotoxicity against U937 Lymphoma cells by MTS assay; assay type: functional, cell-based, Homo sapiens; how it was run: as §1
Vero [1] = experiment: Cytotoxicity against normal vero kidney cells by MTS assay; assay type: functional, cell-based, Chlorocebus sabaeus; conditions: vero; how it was run: as §1
HEL = experiment: Antiviral activity against HEL cells; assay type: functional, Homo sapiens
How it was run: (§2)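 Cytotoxicity scored as the concentration giving a microscopically detectable alteration of normal cell morphology in HEL, HeLa or Vero cells.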

Vero [2] = experiment: Antiviral activity against vero cells; assay type: functional, Chlorocebus sabaeus; how it was run: as §2
HeLa = experiment: Antiviral activity against HeLa cells; assay type: functional, Homo sapiens; how it was run: as §2
Human alphaherpesvirus 1 [3] = experiment: Antiviral activity against herpes simplex virus 1 TK- KOS ACVr strain in HEL cells; assay type: functional
How it was run: (§3)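 Minimum inhibitory concentration (µg/mL) needed to reduce virus-induced cytopathogenicity by 50%; HSV strains in HEL cells, Punta Toro virus in Vero cells.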

Punta Toro virus = experiment: Antiviral activity against Punta Toro virus in vero cells; assay type: functional; how it was run: as §3
Human respirovirus 3 = experiment: Antiviral activity against Parainfluenza-3 virus in vero cells; assay type: functional
How it was run: (§4)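 Virus infection of Vero cell cultures. The endpoint is the minimum inhibitory concentration (µg/mL) that reduces virus-induced cytopathogenicity by 50%.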

[4] = system: Mammalian orthoreovirus 1; experiment: Antiviral activity against Reovirus 1 in vero cells; assay type: functional; how it was run: as §4
Sindbis virus = experiment: Antiviral activity against Sindbis virus in vero cells; assay type: functional; how it was run: as §4
Coxsackievirus B4 [5] = experiment: Antiviral activity against Coxsackie virus B4 in vero cells; assay type: functional; conditions: Enterovirus B; how it was run: as §4
[6] = system: Respiratory syncytial virus; experiment: Antiviral activity against Respiratory syncytial virus in HeLa cells; assay type: functional; conditions: human respiratory syncytial virus
How it was run: (§5)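 Virus infection of HeLa cell cultures. The endpoint is the minimum inhibitory concentration (µg/mL) that reduces virus-induced cytopathogenicity by 50%.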

Coxsackievirus B4 [7] = experiment: Antiviral activity against Coxsackie virus B4 in HeLa cells; assay type: functional; conditions: Enterovirus B; how it was run: as §5
[8] = system: Vesicular stomatitis virus; experiment: Antiviral activity against Vesicular stomatitis virus in HeLa cells; assay type: functional; how it was run: as §5
Human alphaherpesvirus 1 [9] = experiment: Antiviral activity against Herpes simplex virus 1 KOS strain in HEL cells; assay type: functional, Human herpesvirus 1 strain KOS; conditions: Human alphaherpesvirus 1, KOS; how it was run: as §3
Human alphaherpesvirus 2 = experiment: Antiviral activity against Herpes simplex virus 2 G strain in HEL cells; assay type: functional; conditions: Human alphaherpesvirus 2, G; how it was run: as §3
Vaccinia virus = experiment: Antiviral activity against Vaccinia virus in HEL cells; assay type: functional; conditions: Orthopoxvirus vaccinia
How it was run: (§6)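 Virus infection of HEL cell cultures. The endpoint is the minimum inhibitory concentration (µg/mL) that reduces virus-induced cytopathogenicity by 50%.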

[10] = system: Vesicular stomatitis virus; experiment: Antiviral activity against Vesicular stomatitis virus in HEL cells; assay type: functional; how it was run: as §6
[11] = Chlorocebus sabaeus, Vero, read-out: MCC
[12] = Homo sapiens, HeLa, read-out: MCC
[13] = Punta Toro virus, read-out: MIC50
[14] = Homo sapiens, HEL, read-out: MCC
[15] = Human alphaherpesvirus 1, TK- KOS ACVr, read-out: MIC50

SMILES | MCC (Vero [2]; [11]) [µg/mL] | MCC (HeLa; [12]) [µg/mL] | MIC50 (Human respirovirus 3) [mg/L] | MIC50 [4] [mg/L] | MIC50 (Sindbis virus) [mg/L] | MIC50 (Coxsackievirus B4 [5]) [mg/L] | MIC50 (Punta Toro virus; [13]) [mg/L] | MIC50 [6] [mg/L] | MIC50 (Coxsackievirus B4 [7]) [mg/L] | MIC50 [8] [mg/L] | MCC (HEL; [14]) [µg/mL] | MIC50 (Human alphaherpesvirus 1 [9]) [mg/L] | MIC50 (Human alphaherpesvirus 2) [mg/L] | MIC50 (Vaccinia virus) [mg/L] | MIC50 [10] [mg/L] | MIC50 (Human alphaherpesvirus 1 [3]; [15]) [mg/L] | also measured
CN1O[C@H](CO)C[C@@H]1c1c2ccccc2cc2ccccc12 (relative stereo) |  |  |  |  |  |  |  |  |  |  |  |  |  |  |  |  | IC50 (MOLT-3; Homo sapiens, MOLT-3): > 500 µM
CN1O[C@H](CO)C[C@@H]1c1cc2ccccc2c2ccccc12 (relative stereo) |  |  |  |  |  |  |  |  |  |  |  |  |  |  |  |  | IC50 (THP-1): 148 µM; IC50 (MOLT-3; molt-3): 128 µM; IC50 (U-937; u-937): 154 µM; IC50 (Vero [1]): 231 µM; MCC (HEL): 400 µg/mL; MCC (Vero [2]): 80 µg/mL; MCC (HeLa): 80 µg/mL; MIC50 (Human alphaherpesvirus 1 [3]): >80 mg/L; MIC50 (Punta Toro virus): 9.6 mg/L (≈ 32.7 µM)
Nc1ncnc2c1ncn2C[C@H](O)CO [(S)-DHPA] | > 400 | > 400 | 400 (≈ 1910 µM) | 240 (≈ 1150 µM) | > 400 | > 400 | > 400 | > 400 | > 400 | > 400 |  |  |  |  |  |  | 
Nc1nc2c(ncn2COCCO)c(=O)[nH]1 [ACYCLOVIR] |  |  |  |  |  |  |  |  |  |  | > 400 | 0.384 (≈ 1.71 µM) | 0.384 (≈ 1.71 µM) | > 400 | > 400 | 48 (≈ 213 µM) | 
O=c1[nH]c(=O)n([C@H]2C[C@H](O)[C@@H](CO)O2)cc1/C=C/Br [BRIVUDINE] | > 400 | > 400 | > 400 | > 400 | > 400 | > 400 | > 400 | > 400 | > 400 | > 400 | > 400 | 0.128 (≈ 0.384 µM) | 240 (≈ 720 µM) | 48 (≈ 144 µM) | > 400 | > 400 | 
Cc1c2oc3c(C)ccc(C(=O)N[C@@H]4C(=O)N[C@H](C(C)C)C(=O)N5CCC[C@H]5C(=O)N(C)CC(=O)N(C)[C@@H](C(C)C)C(=O)O[C@@H]4C)c3nc-2c(C(=O)N[C@@H]2C(=O)N[C@H](C(C)C)C(=O)N3CCC[C@H]3C(=O)N(C)CC(=O)N(C)[C@@H](C(C)C)C(=O)O[C@@H]2C)c(N)c1=O [DACTINOMYCIN] (I: T[dV]P[Sar][NMeV] / II: T[dV]P[Sar][NMeV]; ester I:1-I:C, II:1-II:C; linker I:N-II:N via Actinocin(1to9)) |  |  |  |  |  |  |  |  |  |  |  |  |  |  |  |  | IC50 (MOLT-3; Homo sapiens, MOLT-3): < 1 µM; IC50 (U-937; Homo sapiens, U-937): < 1 µM
Nc1nc2c(ncn2COC(CO)CO)c(=O)[nH]1 [GANCICLOVIR] |  |  |  |  |  |  |  |  |  |  | > 100 | 0.096 (≈ 0.376 µM) | 0.032 (≈ 0.125 µM) | > 100 | > 100 | 0.48 (≈ 1.88 µM) | 
NC(=O)c1ncn([C@@H]2O[C@H](CO)[C@@H](O)[C@H]2O)n1 [RIBAVIRIN] | > 400 | > 400 | 48 (≈ 197 µM) | 16 (≈ 65.5 µM) | > 400 | > 400 | 80 (≈ 328 µM) | 9.6 (≈ 39.3 µM) | 9.6 (≈ 39.3 µM) | 16 (≈ 65.5 µM) | > 400 | 240 (≈ 983 µM) | > 400 | 80 (≈ 328 µM) | 240 (≈ 983 µM) | > 400 | 
